The text below walks through data of PubChem BioAssay AID602126 (Broad Institute, 2011).

The source made the active and inactive calls.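 How the source made its calls: active means compounds cutting cell ATP light whose fitted AC50 is at most double the top dose tried; inconclusive means flat moderate signal loss, or an unreliable curve fit; inactive means the rest.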

The test system of the assay is ldlA[mSR-BI] CHO cells viability, CellTiter-Glo ATP luminescence, 24 h. As to the kind of experiment: ldlA[mSR-BI] cell viability loss – CellTiter-Glo luminescence, 24 h, dry powder, set 5, cytotoxicity control for SR-BI HDL uptake inhibitor project, dose response (AID 602126). A digest of the protocol:
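Technique: CellTiter-Glo ATP luminescence; System: ldlA[mSR-BI] cells, cell viability measurement; Amount: 4,000 ldlA[mSR-BI] cells per well; Incubation: 24 h compound exposure at 37 °C, then 10 min with detection reagent.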
(In general: Cellular ATP, detected with luciferase, serves as a proxy for viable cell number.)
Usually AC50 stands for the concentration at which the activity in the assay is half-maximal. For the compound `O=C(Nc1ccc(Cl)cc1C(=O)c1ccc(Cl)cc1)c1cc(Br)ccc1NS(=O)(=O)c1ccc(Cl)cc1`, the AC50 is 4.98 µM.
The result for `O=C(Nc1ccccc1Cl)c1ccccc1NS(=O)(=O)c1ccccc1` reads 37.2 µM; that for `C[C@H](CO)N1C[C@H](C)[C@@H](CN(C)S(=O)(=O)c2ccc(Cl)cc2)Oc2ccc(NC(=O)Cc3cn(C)c4ccccc34)cc2C1=O`, > 70 µM (inactive); that for `CCOC(=O)N1CCC(NC(=O)c2ccc3c(c2)N(Cc2ccc(F)cc2)CCS3)CC1`, 65.5 µM.
The result for `C[C@H]1CN([C@@H](C)CO)C(=O)c2cc(NC(=O)Nc3ccccc3)ccc2O[C@@H]1CN(C)Cc1ccc(Cl)c(Cl)c1` reads 57 µM; that for `O=C(Nc1ccc(-c2nc3cc(NC(=O)c4ccccc4Cl)ccc3o2)cc1)c1ccccc1Cl`, 43.9 µM.
The result for `CC(C(=O)NC1CCCC1)N(C(=O)Cn1nnc(-c2cccc(F)c2)n1)C1CCCCC1` (centres undefined) reads > 70 µM (inactive); that for `COc1cccc(-c2csc(N3CCN(C(=S)Nc4cccc(Cl)c4)CC3)n2)c1`, 51.7 µM; that for `CCc1cc2cc3c(cc2nc1SCC(=O)OC(C)C)OCO3`, > 70 µM (inactive).
Take `COc1ccc(-c2nnn(CC(=O)N(C3CCCCC3)C(C)(C)C(=O)NC3CCCC3)n2)cc1OC`: the AC50 was > 70 µM (inactive).
For the compound `CCC(=O)N1CCc2cc(-c3csc(NC(=O)C4CCCO4)n3)ccc21` (centres undefined), the AC50 was 46.5 µM.
The result for `CCC(=O)N1CCc2cc(-c3csc(NC(=O)c4cccs4)n3)ccc21` reads 64.4 µM; that for `C[C@@H]1CN([C@@H](C)CO)C(=O)c2cc(NC(=O)Cc3cn(C)c4ccccc34)ccc2O[C@@H]1CN(C)S(=O)(=O)c1ccc(F)cc1`, > 70 µM (inactive).
On to `O=C(CN(C(=O)Cn1nnc(-c2ccc3c(c2)OC(F)(F)O3)n1)C1CCCCC1)NC1CCCC1`, for which the AC50 was > 70 µM (inactive).
With `CCC(=O)N1CCc2cc(-c3cn4ccccc4n3)ccc21`, the AC50 was 15.8 µM.
The result for `CC(C(=O)NC1CCCC1)N(C(=O)Cn1nnc(-c2ccc(Cl)c(Cl)c2)n1)C1CCCCC1` (centres undefined) reads 37 µM.
As to `CCNC(=O)N1CCc2cc(-c3csc(NC(=O)c4cc(OC)cc(OC)c4)n3)ccc21`, the AC50 is 60 µM.
Take `C[C@H]1CN([C@@H](C)CO)C(=O)c2cc(NC(=O)Cc3cn(C)c4ccccc34)ccc2O[C@H]1CN(C)S(=O)(=O)c1ccc(Cl)cc1`: the AC50 was > 70 µM (inactive).
Take `O=C(Nc1nc(-c2ccc3c(c2)CCN3)cs1)c1ccco1`: the AC50 was > 70 µM (inactive).
To `Cc1cc(C)n(CC(=O)NC2CCCc3c2cnn3-c2ccc(C)c(C)c2)n1` (centres undefined) belongs > 70 µM (inactive); to `CCn1c(COc2c(C)cccc2C)nnc1SCC(=O)N1CCN(c2ccccc2)CC1`, 65.2 µM.
In the case of `COc1ccc(-c2nnn(CC(=O)N(CC(=O)NC3CCCC3)C3CCCCC3)n2)cc1OC`, the AC50 was > 70 µM (inactive).
The result for `N#Cc1sc2nc(C3CC3)cc(-c3ccc(Cl)cc3)c2c1N` reads 63.1 µM; that for `COc1ccc(OC)c(CCNC(=O)c2ccc3c(c2)N(Cc2ccc(F)cc2)CCS3)c1`, > 70 µM (inactive); that for `C[C@H]1CN([C@@H](C)CO)C(=O)c2cccc(NC(=O)Nc3ccc(F)cc3)c2O[C@@H]1CN(C)Cc1ccc(Cl)c(Cl)c1`, 21.6 µM.
The result for `C[C@@H]1CN([C@@H](C)CO)C(=O)c2cc(NC(=O)Cc3cn(C)c4ccccc34)ccc2O[C@@H]1CN(C)S(=O)(=O)c1ccc(Cl)cc1` reads > 70 µM (inactive); that for `CCCN1CCc2cc(-c3csc(NC(=O)c4cc(OC)cc(OC)c4)n3)ccc21`, > 70 µM (inactive); that for `C[C@@H]1CN([C@H](C)CO)C(=O)c2cc(NC(=O)Cc3cn(C)c4ccccc34)ccc2O[C@H]1CN(C)S(=O)(=O)c1ccccc1`, 49.8 µM.
`CCC(=O)N1CCc2cc(-c3csc(N(C)C(=O)c4cc(OC)cc(OC)c4)n3)ccc21`: the AC50 was 15.1 µM.
To `COc1ccc(-c2cc(CC(=O)N(C3CCCCC3)C(C)C(=O)NC3CCCC3)no2)cc1OC` (centres undefined) belongs > 70 µM (inactive); to `CS(=O)(=O)N1CCc2cc(-c3csc(NC(=O)c4ccco4)n3)ccc21`, > 70 µM (inactive).
The result for `C[C@@H]1CN([C@H](C)CO)C(=O)c2cc(NC(=O)Cc3cn(C)c4ccccc34)ccc2O[C@@H]1CN(C)S(=O)(=O)c1ccc(F)cc1` reads 50.8 µM; that for `CC(C)C(=O)N1CCc2cc(-c3csc(NC(=O)c4ccco4)n3)ccc21`, > 70 µM (inactive); that for `CCC(=O)N1CCc2cc(-c3csc(NC(=O)c4cccc(OC)c4)n3)ccc21`, > 70 µM (inactive).
To `COC(=O)N1CCc2cc(-c3csc(NC(=O)c4cc(OC)cc(OC)c4)n3)ccc21` belongs > 70 µM (inactive); to `COCC(=O)N1CCc2cc(-c3csc(NC(=O)c4cc(OC)cc(OC)c4)n3)ccc21`, > 70 µM (inactive).
With `CC(C(=O)NC1CCCC1)N(C(=O)Cn1nnc(-c2ccc(Cl)cc2)n1)C1CCCCC1` (centres undefined), the AC50 is > 70 µM (inactive).
`C=CCN1CCc2cc(-c3csc(NC(=O)c4ccco4)n3)ccc21`: the AC50 was 57.7 µM.
To `CCC(=O)N1CCc2cc(-c3csc(NC(=O)c4cc(OC)cc(OC)c4)n3)ccc21` belongs > 70 µM (inactive); to `CCOc1ccccc1/C=C/c1onc(C)c1S(=O)(=O)N1CCC(C(=O)NC(C)(C)C)CC1`, > 70 µM (inactive).
On to `C[C@H]1CN([C@@H](C)CO)C(=O)c2cccc(NC(=O)Nc3ccccc3)c2O[C@@H]1CN(C)Cc1ccccc1`, for which the AC50 is > 70 µM (inactive).
To `O=C(Nc1cccc(NC(=O)c2cc([N+](=O)[O-])ccc2Cl)n1)c1cc([N+](=O)[O-])ccc1Cl` belongs 21.9 µM; to `O=C(Nc1ccc(-c2nc3ccc(NC(=O)c4ccc(Cl)cc4)cc3[nH]2)cc1)c1ccc(Cl)cc1`, 1.3 µM; to `O=C(CN(C(=O)Cn1nnc(-c2ccc(Cl)c(Cl)c2)n1)C1CCCCC1)NC1CCCC1`, 46.2 µM.
To `O=C(Nc1ccc(-c2nc3cc(NC(=O)c4ccccc4[N+](=O)[O-])ccc3o2)cc1)c1ccccc1[N+](=O)[O-]` belongs 36.3 µM.
To `CCc1sc(N2C(=O)C3C4CCC(C4=C(C)C)C3C2=O)nc1-c1ccccc1` (centres undefined) belongs > 70 µM (inactive); to `O=C(CN(C(=O)Cn1nnc(-c2ccc3c(c2)OCO3)n1)C1CCCCC1)NC1CCCC1`, > 70 µM (inactive); to `O=C(Nc1cc(Cl)ccc1Cl)c1cc(Br)ccc1NS(=O)(=O)c1ccc(Cl)c([N+](=O)[O-])c1`, 21 µM.
Take `Cc1ccccc1NC(=O)NCC1CCN(c2ccc(S(=O)(=O)N3CCOCC3)cc2)CC1`: the AC50 is 58.3 µM.
Turning to `CC(C)NC(=O)Nc1cccc2c1O[C@H](CN(C)Cc1ccc(Cl)c(Cl)c1)[C@@H](C)CN([C@@H](C)CO)C2=O`, the AC50 is > 70 µM (inactive).
The result for `CC(C(=O)NC1CCCC1)N(C(=O)Cn1nnc(-c2ccc3c(c2)OCO3)n1)C1CCCCC1` (centres undefined) reads 53 µM; that for `C[C@H]1CN([C@@H](C)CO)C(=O)c2cc(NC(=O)Cc3cn(C)c4ccccc34)ccc2O[C@@H]1CN(C)S(=O)(=O)c1ccc(Cl)cc1`, > 70 µM (inactive); that for `CCCCCCC1CCC/C1=N\NC(N)=S` (centres undefined), 2.13 µM.
The result for `CCC(=O)N1CCc2cc(-c3csc(NC(=O)c4cccc(OC)n4)n3)ccc21` reads 66.5 µM.
